ChEMBL document CHEMBL3526048, “In vitro metabolism of rivoglitazone, a novel peroxisome proliferator-activated receptor γ agonist, in rat, monkey, and human liver microsomes and freshly isolated hepatocytes” (Drug Metab Dispos, 2011)

How the values were obtained:
Format in all cases: ADME
Cytochrome P450 3A4 [1] = molecular target: T1, Cytochrome P450 3A4 (Homo sapiens, UniProt P08684); assay: (§1) Activity of human CYP3A4 expressed in microsomes isolated from baculovirus infected insect cell assessed as enzyme-mediated 5-(4-((6-methoxy-1H-benzo[d]imidazol-2-yl)methoxy)benzyl)thiazolidine-2,4-dione formation at 20 uM after 2 hrs by radio-HPLC/LC-MS/MS analysis in presence of NADPH-generating system and NADPH-generating system/SAM
[2] = molecular target: T2, UDP-glucuronosyltransferase 1A3 (Homo sapiens, UniProt P35503); assay: (§2) Activity of human UGT1A3 expressed in microsomes isolated from baculovirus infected insect cell assessed as enzyme-mediated 5-hydroxy-5-(4-((6-methoxy-1-methyl-1H-benzo[d]imidazol-2-yl)methoxy)benzyl)thiazolidine-2,4-dione formation at 20 uM after 4 hrs by radio-HPLC/LC-MS/MS analysis in presence of NADPH-generating system and NADPH-generating system/SAM in presence of UDPGA and UDPGA/SAM
T2 sequence (P35503 whole entry): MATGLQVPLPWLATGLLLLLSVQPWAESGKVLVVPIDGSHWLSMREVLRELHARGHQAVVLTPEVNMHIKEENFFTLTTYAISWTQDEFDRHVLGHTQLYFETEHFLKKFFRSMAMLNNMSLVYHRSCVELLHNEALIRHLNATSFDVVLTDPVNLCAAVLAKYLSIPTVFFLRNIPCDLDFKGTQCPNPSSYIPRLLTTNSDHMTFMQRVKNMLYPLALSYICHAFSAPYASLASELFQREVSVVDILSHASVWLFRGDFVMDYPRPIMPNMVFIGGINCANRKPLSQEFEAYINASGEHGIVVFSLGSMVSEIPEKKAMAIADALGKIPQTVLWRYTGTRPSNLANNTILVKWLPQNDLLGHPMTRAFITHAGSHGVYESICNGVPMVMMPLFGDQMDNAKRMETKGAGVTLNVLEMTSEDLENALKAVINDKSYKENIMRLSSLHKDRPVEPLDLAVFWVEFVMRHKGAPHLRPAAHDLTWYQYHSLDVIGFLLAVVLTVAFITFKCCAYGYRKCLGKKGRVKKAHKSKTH

[3] = molecular target: T3, UDP-glucuronosyltransferase 2B7 (Homo sapiens, UniProt P16662); assay: Activity of human UGT2B7 expressed in microsomes isolated from baculovirus infected insect cell assessed as enzyme-mediated 3-(4-((6-methoxy-1-methyl-1H-benzo[d]imidazol-2-yl)methoxy)phenyl)-2-(methylsulfonyl)propanamide formation at 20 uM after 4 hrs by radio-HPLC/LC-MS/MS analysis in presence of NADPH-generating system/SAM
T3 sequence (P16662 whole entry): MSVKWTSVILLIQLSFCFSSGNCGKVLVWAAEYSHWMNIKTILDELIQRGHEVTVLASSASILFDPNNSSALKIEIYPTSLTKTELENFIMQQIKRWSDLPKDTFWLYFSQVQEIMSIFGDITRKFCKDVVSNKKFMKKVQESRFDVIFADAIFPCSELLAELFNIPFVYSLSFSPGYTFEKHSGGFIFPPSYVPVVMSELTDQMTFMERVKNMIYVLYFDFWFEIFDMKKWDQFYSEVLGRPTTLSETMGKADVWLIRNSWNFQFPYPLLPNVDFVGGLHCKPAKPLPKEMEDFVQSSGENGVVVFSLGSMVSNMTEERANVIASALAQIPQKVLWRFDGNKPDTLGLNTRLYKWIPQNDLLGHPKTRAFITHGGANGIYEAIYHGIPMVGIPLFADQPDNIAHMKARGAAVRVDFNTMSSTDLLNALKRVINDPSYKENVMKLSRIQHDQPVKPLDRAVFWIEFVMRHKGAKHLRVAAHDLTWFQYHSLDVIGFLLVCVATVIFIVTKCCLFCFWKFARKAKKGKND

Cytochrome P450 2C8 [4] = molecular target: T4, Cytochrome P450 2C8 (Homo sapiens, UniProt P10632); assay: Activity of human CYP2C8 expressed in microsomes isolated from baculovirus infected insect cell assessed as enzyme-mediated 2-((4-((2,4-dioxothiazolidin-5-yl)methyl)phenoxy)methyl)-1-methyl-1H-benzo[d]imidazol-6-yl hydrogen sulfate formation at 20 uM after 2 hrs by radio-HPLC/LC-MS/MS analysis
T4 sequence (P10632 whole entry): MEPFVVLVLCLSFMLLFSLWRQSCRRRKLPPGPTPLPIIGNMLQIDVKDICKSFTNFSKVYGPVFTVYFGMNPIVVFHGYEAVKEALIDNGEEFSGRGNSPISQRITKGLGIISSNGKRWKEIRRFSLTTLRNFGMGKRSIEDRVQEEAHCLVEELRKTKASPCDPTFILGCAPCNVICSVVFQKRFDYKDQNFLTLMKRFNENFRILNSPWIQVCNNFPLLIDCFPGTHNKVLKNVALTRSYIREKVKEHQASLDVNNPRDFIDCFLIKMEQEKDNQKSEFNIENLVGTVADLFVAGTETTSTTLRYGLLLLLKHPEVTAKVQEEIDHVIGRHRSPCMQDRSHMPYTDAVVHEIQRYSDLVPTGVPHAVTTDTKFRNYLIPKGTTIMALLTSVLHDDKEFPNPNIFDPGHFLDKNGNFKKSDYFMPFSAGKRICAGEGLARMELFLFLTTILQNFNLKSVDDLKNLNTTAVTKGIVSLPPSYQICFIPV
Outline: (§3)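 Baculovirus/insect-cell microsomes expressing single human CYPs, 1 mg/ml protein, with 50 mM potassium phosphate (pH 7.4) or 100 mM Tris-HCl (pH 7.5). NADPH-generating system: 2 mM NADP⁺, 20 mM glucose 6-phosphate, 2 units/ml G6PDH, 10 mM MgCl₂. [¹⁴C]rivoglitazone at 20 μM, 2 h at 37°C with shaking. Control used insect-cell control supersomes. Stopped with acetonitrile; supernatant concentrated under nitrogen; metabolites analysed by radio-HPLC, LC-MS and LC-MS/MS.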

[5] = molecular target: T3, UDP-glucuronosyltransferase 2B7; assay: Activity of human UGT2B7 expressed in microsomes isolated from baculovirus infected insect cell assessed as enzyme-mediated 2-((4-((2,4-dioxothiazolidin-5-yl)methyl)phenoxy)methyl)-1-methyl-1H-benzo[d]imidazol-6-yl hydrogen sulfate formation at 20 uM after 4 hrs by radio-HPLC/LC-MS/MS analysis
Cytochrome P450 2C8 [6] = molecular target: T4, Cytochrome P450 2C8; assay: Activity of human CYP2C8 expressed in microsomes isolated from baculovirus infected insect cell assessed as enzyme-mediated 5-(4-((6-hydroxy-1-methyl-1H-benzo[d]imidazol-2-yl)methoxy)benzyl)thiazolidine-2,4-dione formation at 20 uM after 2 hrs by radio-HPLC/LC-MS/MS analysis in presence of NADPH-generating system and NADPH-generating system/SAM; outline: as §3
Cytochrome P450 3A4 [7] = molecular target: T1, Cytochrome P450 3A4; assay: as §1, with “5-(4-((6-hydroxy-1-methyl-1H-benzo[d]imidazol-2-yl)methoxy)benzyl)thiazolidine-2,4-dione” for “5-(4-((6-methoxy-1H-benzo[d]imidazol-2-yl)methoxy)benzyl)thiazolidine-2,4-dione”
[8] = molecular target: T3, UDP-glucuronosyltransferase 2B7; assay: Activity of human UGT2B7 expressed in microsomes isolated from baculovirus infected insect cell assessed as enzyme-mediated 2-mercapto-3-(4-((6-methoxy-1-methyl-1H-benzo[d]imidazol-2-yl)methoxy)phenyl)propanamide formation at 20 uM after 4 hrs by radio-HPLC/LC-MS/MS analysis in presence of NADPH-generating system and NADPH-generating system/SAM in presence of UDPGA and UDPGA/SAM
Cytochrome P450 2C8 [9] = molecular target: T4, Cytochrome P450 2C8; assay: Activity of human CYP2C8 expressed in microsomes isolated from baculovirus infected insect cell assessed as enzyme-mediated (2S,3S,4S,5R,6R)-3,4,5-trihydroxy-6-(5-(4-((6-methoxy-1-methyl-1H-benzo[d]imidazol-2-yl)methoxy)benzyl)-2,4-dioxothiazolidin-3-yl)tetrahydro-2H-pyran-2-carboxylic acid formation at 20 uM after 2 hrs by radio-HPLC/LC-MS/MS analysis in presence of UDPGA and UDPGA/SAM
Cytochrome P450 3A5 = Cytochrome P450 3A5 (Homo sapiens, UniProt P20815); assay: Activity of human CYP3A5 expressed in microsomes isolated from baculovirus infected insect cell assessed as enzyme-mediated (2S,3S,4S,5R,6R)-6-((1-carboxy-2-(4-((6-methoxy-1-methyl-1H-benzo[d]imidazol-2-yl)methoxy)phenyl)ethylthio)carbonylamino)-3,4,5-trihydroxytetrahydro-2H-pyran-2-carboxylic acid formation at 20 uM after 2 hrs by radio-HPLC/LC-MS/MS analysis in presence of NADPH-generating system/SAM
[10] = molecular target: T2, UDP-glucuronosyltransferase 1A3; assay: as §2, with “2-hydroxy-3-(4-((6-methoxy-1-methyl-1H-benzo[d]imidazol-2-yl)methoxy)phenyl)propanamide” for “5-hydroxy-5-(4-((6-methoxy-1-methyl-1H-benzo[d]imidazol-2-yl)methoxy)benzyl)thiazolidine-2,4-dione”

Measured: Drug metabolism

T1 sequence (P08684 whole entry): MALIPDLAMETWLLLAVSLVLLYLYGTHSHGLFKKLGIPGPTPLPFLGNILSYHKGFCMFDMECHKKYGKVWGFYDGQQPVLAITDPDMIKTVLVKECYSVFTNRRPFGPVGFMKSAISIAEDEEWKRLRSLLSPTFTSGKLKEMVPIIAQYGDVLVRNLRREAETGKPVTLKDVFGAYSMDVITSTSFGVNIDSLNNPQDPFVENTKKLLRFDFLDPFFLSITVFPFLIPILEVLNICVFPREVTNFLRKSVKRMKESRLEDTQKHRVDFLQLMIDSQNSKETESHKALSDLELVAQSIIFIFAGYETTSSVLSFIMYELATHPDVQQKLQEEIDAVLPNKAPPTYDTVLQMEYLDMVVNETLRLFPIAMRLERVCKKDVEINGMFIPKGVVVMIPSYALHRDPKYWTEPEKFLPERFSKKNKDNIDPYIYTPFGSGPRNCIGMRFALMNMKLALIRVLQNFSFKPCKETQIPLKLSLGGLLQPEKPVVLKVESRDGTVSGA
Chain of Cytochrome P450 3A5 (P20815 whole entry): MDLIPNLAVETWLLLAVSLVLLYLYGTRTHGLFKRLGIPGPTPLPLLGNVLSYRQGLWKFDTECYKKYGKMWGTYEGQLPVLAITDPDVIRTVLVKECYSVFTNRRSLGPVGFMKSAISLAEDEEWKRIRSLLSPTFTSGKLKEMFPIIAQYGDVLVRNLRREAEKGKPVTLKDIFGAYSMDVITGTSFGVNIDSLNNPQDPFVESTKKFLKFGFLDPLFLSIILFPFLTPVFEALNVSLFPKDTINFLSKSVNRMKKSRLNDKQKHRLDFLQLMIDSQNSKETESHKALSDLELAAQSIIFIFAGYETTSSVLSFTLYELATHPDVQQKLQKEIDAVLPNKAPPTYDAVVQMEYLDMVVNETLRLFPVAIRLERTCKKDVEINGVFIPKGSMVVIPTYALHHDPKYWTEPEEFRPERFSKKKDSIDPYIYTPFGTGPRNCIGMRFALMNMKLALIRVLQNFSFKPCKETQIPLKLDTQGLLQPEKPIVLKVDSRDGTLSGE

COc1ccc2nc(COc3ccc(C[14CH]4SC(=O)NC4=O)cc3)n(C)c2c1.Cl (racemic)
metabolite_not_detected: [2] | [3] | Cytochrome P450 2C8 [4] | [5] | [8] | Cytochrome P450 2C8 [9] | Cytochrome P450 3A5 | [10]
metabolite_detected: Cytochrome P450 3A4 [1] | Cytochrome P450 2C8 [6] | Cytochrome P450 3A4 [7]
